Data taken from ChEMBL document CHEMBL1921735, “Antibacterial optimization of 4-aminothiazolyl analogues of the natural product GE2270 A: identification of the cycloalkylcarboxylic acids” (J Med Chem, 2011).
≈ marks a conversion by molar mass, not a printed value. Calls of active or inactive are those of the source.

Assays:
Enterococcus faecium = experiment: Antibacterial activity against Enterococcus faecium 7130724 by CLSI M07-A8 method; type: functional
Outline: (§1)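 Broth microdilution MIC run per CLSI M07-A8 (2009).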

Staphylococcus aureus [1] = experiment: Antibacterial activity against methicillin-resistant Staphylococcus aureus isolate A4.018 by CLSI M07-A8 method; type: functional
Enterococcus faecalis [2] = experiment: Antibacterial activity against Enterococcus faecalis isolate NB04025 infected in CD1 mouse assessed as protection against bacterial infection administered immediately after infection measured on day 5; type: functional; conditions: isolate NB04025, 120 h
Outline: (§2)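 Mouse lethal systemic infection: ip injection of 1 × 10^8 cfu/mouse (10−100× minimal lethal dose), E. faecalis in 50% sterile rat fecal extract, S. aureus in 0.9% NaCl. Therapy by tail-vein bolus at several doses, six mice per group. Started immediately for E. faecalis; at 1 and 5 h post-inoculation for S. aureus.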

Streptococcus pyogenes = experiment: Antibacterial activity against Streptococcus pyogenes ATCC BAA-595 by CLSI M07-A8 method; type: functional; outline: as §1
Enterococcus faecalis [3] = experiment: Antibacterial activity against Enterococcus faecalis ATCC 29212 by CLSI M07-A8 method; type: functional; outline: as §1
Streptococcus pneumoniae = experiment: Antibacterial activity against Streptococcus pneumoniae by CLSI M07-A8 method; type: functional, organism-based; outline: as §1
Staphylococcus aureus [4] = experiment: Antibacterial activity against Staphylococcus aureus ATCC 49951 infected in CD1 mouse assessed as protection against bacterial infection administered 5 hrs post infection measured on day 5; type: functional; outline: as §2
Staphylococcus aureus [5] = experiment: Antibacterial activity against GE2270-A-resistant Staphylococcus aureus harboring tufA G258D mutant gene by CLSI M07-A8 method; type: functional

Row | SMILES | MIC (Enterococcus faecium) [µg/mL] | MIC (Staphylococcus aureus [1]) [µg/mL] | ED50 (Enterococcus faecalis [2]) [mg/kg] | MIC (Streptococcus pyogenes) [µg/mL] | MIC (Enterococcus faecalis [3]) [µg/mL] | Activity (Streptococcus pneumoniae) | ED50 (Staphylococcus aureus [4]) [mg/kg] | Activity (Staphylococcus aureus [5]) | MIC (Staphylococcus aureus [5]) [µg/mL]
1 | CNC(=O)C[C@@H]1NC(=O)c2csc(n2)-c2ccc(-c3nc(NC(=O)c4cnc(C(=O)O)cn4)cs3)nc2-c2csc(n2)-c2csc(n2)[C@H]([C@@H](O)c2ccccc2)NC(=O)CNC(=O)c2nc(sc2COC)[C@H](C(C)C)NC(=O)c2nc1sc2C | 0.25 (≈ 0.201 µM) | 0.5 (≈ 0.401 µM) | 2.2 | 8 (≈ 6.42 µM) | 0.25 (≈ 0.201 µM) | Active | 13.9 |  | 
2 | CNC(=O)C[C@@H]1NC(=O)c2csc(n2)-c2ccc(-c3nc(NC(=O)c4ccc(C(=O)O)cn4)cs3)nc2-c2csc(n2)-c2csc(n2)[C@H]([C@@H](O)c2ccccc2)NC(=O)CNC(=O)c2nc(sc2COC)[C@H](C(C)C)NC(=O)c2nc1sc2C | < 0.06 | 0.25 (≈ 0.201 µM) | 0.8 | 4 (≈ 3.21 µM) | 0.125 (≈ 0.1 µM) | Active | 4.4 |  | 
3 | CNC(=O)C[C@@H]1NC(=O)c2csc(n2)-c2ccc(-c3nc(NC(=O)OCCCCN)cs3)nc2-c2csc(n2)-c2csc(n2)[C@H]([C@@H](O)c2ccccc2)NC(=O)CNC(=O)c2nc(sc2COC)[C@H](C(C)C)NC(=O)c2nc1sc2C | 1 (≈ 0.825 µM) | 1 (≈ 0.825 µM) |  | 8 (≈ 6.6 µM) | 0.5 (≈ 0.413 µM) | Active | 6.48 | inactive | 
4 | CNC(=O)C[C@@H]1NC(=O)c2csc(n2)-c2ccc(-c3nc(NC(=O)CC[C@H](N)C(=O)O)cs3)nc2-c2csc(n2)-c2csc(n2)[C@H]([C@@H](O)c2ccccc2)NC(=O)CNC(=O)c2nc(sc2COC)[C@H](C(C)C)NC(=O)c2nc1sc2C | > 32 | > 32 |  | > 32 | > 32 | Active |  | inactive | 
5 | CNC(=O)C[C@@H]1NC(=O)c2csc(n2)-c2ccc(-c3nc(NC(=O)CC[C@@H](C)C(=O)O)cs3)nc2-c2csc(n2)-c2csc(n2)[C@H]([C@@H](O)c2ccccc2)NC(=O)CNC(=O)c2nc(sc2COC)[C@H](C(C)C)NC(=O)c2nc1sc2C | 0.25 (≈ 0.204 µM) | 0.25 (≈ 0.204 µM) |  | 4 (≈ 3.27 µM) | 0.125 (≈ 0.102 µM) | Active |  | inactive | 
6 | CNC(=O)C[C@@H]1NC(=O)c2csc(n2)-c2ccc(-c3nc(NC(=O)CC(=O)O)cs3)nc2-c2csc(n2)-c2csc(n2)[C@H]([C@@H](O)c2ccccc2)NC(=O)CNC(=O)c2nc(sc2COC)[C@H](C(C)C)NC(=O)c2nc1sc2C | 2 (≈ 1.69 µM) | 1 (≈ 0.846 µM) |  | 8 (≈ 6.77 µM) | 1 (≈ 0.846 µM) | Active |  | inactive | 
7 | CNC(=O)C[C@@H]1NC(=O)c2csc(n2)-c2ccc(-c3nc(NC(=O)NCCC(=O)O)cs3)nc2-c2csc(n2)-c2csc(n2)[C@H]([C@@H](O)c2ccccc2)NC(=O)CNC(=O)c2nc(sc2COC)[C@H](C(C)C)NC(=O)c2nc1sc2C | 2 (≈ 1.65 µM) | 1 (≈ 0.825 µM) |  | 8 (≈ 6.6 µM) | 1 (≈ 0.825 µM) | Active |  |  | > 32
8 | CNC(=O)C[C@@H]1NC(=O)c2csc(n2)-c2ccc(-c3nc(NS(C)(=O)=O)cs3)nc2-c2csc(n2)-c2csc(n2)[C@H]([C@@H](O)c2ccccc2)NC(=O)CNC(=O)c2nc(sc2COC)[C@H](C(C)C)NC(=O)c2nc1sc2C | 4 (≈ 3.41 µM) | 2 (≈ 1.7 µM) |  | > 32 | 2 (≈ 1.7 µM) | Active |  |  | > 32
9 | CNC(=O)C[C@@H]1NC(=O)c2csc(n2)-c2ccc(-c3nc(NC(=O)O[C@H]4C[C@@H](C(=O)O)C4)cs3)nc2-c2csc(n2)-c2csc(n2)[C@H]([C@@H](O)c2ccccc2)NC(=O)CNC(=O)c2nc(sc2COC)[C@H](C(C)C)NC(=O)c2nc1sc2C | 0.03 (≈ 0.0242 µM) | 0.06 (≈ 0.0484 µM) | 1 | 1 (≈ 0.807 µM) | 0.06 (≈ 0.0484 µM) | Active | 2.9 |  | 
10 | CNC(=O)C[C@@H]1NC(=O)c2csc(n2)-c2ccc(-c3nc(NC(=O)OC(C)(C)C)cs3)nc2-c2csc(n2)-c2csc(n2)[C@H]([C@@H](O)c2ccccc2)NC(=O)CNC(=O)c2nc(sc2COC)[C@H](C(C)C)NC(=O)c2nc1sc2C | > 128 | > 128 |  | > 128 | > 128 | Active |  |  | > 32
11 | CNC(=O)C[C@@H]1NC(=O)c2csc(n2)-c2ccc(-c3nc(NC(=O)CCCC(=O)O)cs3)nc2-c2csc(n2)-c2csc(n2)[C@H]([C@@H](O)c2ccccc2)NC(=O)CNC(=O)c2nc(sc2COC)[C@H](C(C)C)NC(=O)c2nc1sc2C | 0.5 (≈ 0.413 µM) | 0.25 (≈ 0.207 µM) |  | 8 (≈ 6.61 µM) | 0.25 (≈ 0.207 µM) | Active |  | inactive | 
12 | CNC(=O)C[C@@H]1NC(=O)c2csc(n2)-c2ccc(-c3nc(NC(=O)OCCN4CCOCC4)cs3)nc2-c2csc(n2)-c2csc(n2)[C@H]([C@@H](O)c2ccccc2)NC(=O)CNC(=O)c2nc(sc2COC)[C@H](C(C)C)NC(=O)c2nc1sc2C | 0.5 (≈ 0.399 µM) | 1 (≈ 0.798 µM) |  | > 32 | 0.5 (≈ 0.399 µM) | Active |  | inactive | 
13 | CNC(=O)C[C@@H]1NC(=O)c2csc(n2)-c2ccc(-c3nc(NC(=O)OC4CC(C)(C)NC(C)(C)C4)cs3)nc2-c2csc(n2)-c2csc(n2)[C@H]([C@@H](O)c2ccccc2)NC(=O)CNC(=O)c2nc(sc2COC)[C@H](C(C)C)NC(=O)c2nc1sc2C | 0.5 (≈ 0.391 µM) | 1 (≈ 0.781 µM) |  | 8 (≈ 6.25 µM) | 1 (≈ 0.781 µM) | Active |  | inactive | 
14 | CNC(=O)C[C@@H]1NC(=O)c2csc(n2)-c2ccc(-c3nc(NC(=O)[C@H](CN)CCC(=O)O)cs3)nc2-c2csc(n2)-c2csc(n2)[C@H]([C@@H](O)c2ccccc2)NC(=O)CNC(=O)c2nc(sc2COC)[C@H](C(C)C)NC(=O)c2nc1sc2C | 1 (≈ 0.807 µM) | 1 (≈ 0.807 µM) | > 60 | > 32 | 0.5 (≈ 0.403 µM) | Active | 9.5 | inactive | 
15 | CNC(=O)C[C@@H]1NC(=O)c2csc(n2)-c2ccc(-c3nc(NS(N)(=O)=O)cs3)nc2-c2csc(n2)-c2csc(n2)[C@H]([C@@H](O)c2ccccc2)NC(=O)CNC(=O)c2nc(sc2COC)[C@H](C(C)C)NC(=O)c2nc1sc2C | 4 (≈ 3.4 µM) | 4 (≈ 3.4 µM) |  | > 32 | 2 (≈ 1.7 µM) | Active |  |  | > 32
16 | CNC(=O)C[C@@H]1NC(=O)c2csc(n2)-c2ccc(-c3nc(NC(=O)OCCCN)cs3)nc2-c2csc(n2)-c2csc(n2)[C@H]([C@@H](O)c2ccccc2)NC(=O)CNC(=O)c2nc(sc2COC)[C@H](C(C)C)NC(=O)c2nc1sc2C | 1 (≈ 0.835 µM) | 1 (≈ 0.835 µM) |  | 16 (≈ 13.4 µM) | 1 (≈ 0.835 µM) | Active |  | inactive | 
17 | CNC(=O)C[C@@H]1NC(=O)c2csc(n2)-c2ccc(-c3nc(-n4cnc(C(=O)O)c4)cs3)nc2-c2csc(n2)-c2csc(n2)[C@H]([C@@H](O)c2ccccc2)NC(=O)CNC(=O)c2nc(sc2COC)[C@H](C(C)C)NC(=O)c2nc1sc2C | > 32 | 4 (≈ 3.36 µM) |  | > 32 | 4 (≈ 3.36 µM) | Active |  |  | > 32
18 | CNC(=O)C[C@@H]1NC(=O)c2csc(n2)-c2ccc(-c3nc(NC(C)=O)cs3)nc2-c2csc(n2)-c2csc(n2)[C@H]([C@@H](O)c2ccccc2)NC(=O)CNC(=O)c2nc(sc2COC)[C@H](C(C)C)NC(=O)c2nc1sc2C | 1 (≈ 0.878 µM) | 2 (≈ 1.76 µM) |  | > 32 | 1 (≈ 0.878 µM) | Active |  |  | > 32
19 | CNC(=O)C[C@@H]1NC(=O)c2csc(n2)-c2ccc(-c3nc(NC(=O)O[C@H]4CC[C@H](N)CC4)cs3)nc2-c2csc(n2)-c2csc(n2)[C@H]([C@@H](O)c2ccccc2)NC(=O)CNC(=O)c2nc(sc2COC)[C@H](C(C)C)NC(=O)c2nc1sc2C | 0.5 (≈ 0.404 µM) | 1 (≈ 0.808 µM) | < 3.3 | 8 (≈ 6.46 µM) | 0.5 (≈ 0.404 µM) | Active | 19.3 | inactive | 
20 | CNC(=O)C[C@@H]1NC(=O)c2csc(n2)-c2ccc(-c3nc(NC(=O)NCCCC(=O)O)cs3)nc2-c2csc(n2)-c2csc(n2)[C@H]([C@@H](O)c2ccccc2)NC(=O)CNC(=O)c2nc(sc2COC)[C@H](C(C)C)NC(=O)c2nc1sc2C | 4 (≈ 3.26 µM) | 1 (≈ 0.816 µM) |  | 16 (≈ 13.1 µM) | 1 (≈ 0.816 µM) | Active |  | inactive | 
21 | CNC(=O)C[C@@H]1NC(=O)c2csc(n2)-c2ccc(-c3nc(NC(=O)[C@H](C)CCC(=O)O)cs3)nc2-c2csc(n2)-c2csc(n2)[C@H]([C@@H](O)c2ccccc2)NC(=O)CNC(=O)c2nc(sc2COC)[C@H](C(C)C)NC(=O)c2nc1sc2C | 0.5 (≈ 0.408 µM) | 0.25 (≈ 0.204 µM) | 11.1 | 4 (≈ 3.27 µM) | 0.25 (≈ 0.204 µM) | Active | 10.6 | inactive | 
22 | CNC(=O)C[C@@H]1NC(=O)c2csc(n2)-c2ccc(-c3nc(NC(=O)C(C)(C)CCCC(C)(C)C(=O)O)cs3)nc2-c2csc(n2)-c2csc(n2)[C@H]([C@@H](O)c2ccccc2)NC(=O)CNC(=O)c2nc(sc2COC)[C@H](C(C)C)NC(=O)c2nc1sc2C | 1 (≈ 0.772 µM) | 4 (≈ 3.09 µM) |  | > 32 | 1 (≈ 0.772 µM) | Active |  | inactive | 
